Assay outcomes from PubChem.
M4 ag: CHRM4 agonism in calcium assay | CHO-K1 hM4/Gqi5, Fluo-8 calcium fluorescence; vehicle 0%, full acetylcholine response 100% | activation, % at 3 µM | 0.14% of 360,000 active;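 active = activation above the run mean over all test wells plus 3 SD, cut at about 32% in these data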;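 also: peak over basal fluorescence ratio per well then scaled between controls; 0% = DMSO wells and 100% = acetylcholine at EC100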
Target sequence (P08173 whole entry, looked up): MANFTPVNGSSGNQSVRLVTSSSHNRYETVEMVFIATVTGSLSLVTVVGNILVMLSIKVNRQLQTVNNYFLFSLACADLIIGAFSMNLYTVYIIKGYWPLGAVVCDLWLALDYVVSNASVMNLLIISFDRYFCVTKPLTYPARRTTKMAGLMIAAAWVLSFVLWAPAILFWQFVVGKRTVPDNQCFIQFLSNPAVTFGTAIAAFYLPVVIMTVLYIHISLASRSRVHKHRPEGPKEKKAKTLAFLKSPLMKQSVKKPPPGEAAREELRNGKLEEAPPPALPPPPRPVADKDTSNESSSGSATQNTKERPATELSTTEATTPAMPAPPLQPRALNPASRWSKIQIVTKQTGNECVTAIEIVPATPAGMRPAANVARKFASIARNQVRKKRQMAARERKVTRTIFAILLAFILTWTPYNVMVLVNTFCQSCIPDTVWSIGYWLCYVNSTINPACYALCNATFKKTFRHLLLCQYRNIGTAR
CHRM5 PAM: CHRM5 positive allosteric modulation. AID 624038. activation, % at 3 µM. 0.3% of 360,000 active. CHO-K1 hM5, Fluo-8 calcium, ACh EC20 PAM; 0% = ACh EC20, 100% = ACh EC100. P08912;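 active = activation above the run cutoff, the mean activation of all test compounds plus 3 SD, cut at about 18% in these data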
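Assay system – human M5 receptor in CHO-K1 cells · Read-out – % activation, ACh-normalized · Technique – Fluo-8 calcium fluorescence · Dosing – single-point, 3 µM nominal · Incubation – Fluo-8 loading 80 min at 37 °C plus 30 min room temperature · Repeats – singlicate, one well per test compound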
M4 PAM: positive allosteric modulators of human muscarinic M4 receptor; P08173; 0.4% of 360,000 active; CHO-K1 hM4/Gqi5, Fluo-8 calcium fluorescence, ACh EC20; 0% = ACh EC20, 100% = maximal ACh; activation, % at 3 µM;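 active = activation above its plate's cutoff, the mean activation of sample wells plus 3 SD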
CHRM5 antagonist: CHRM5 antagonism in calcium assay | P08912 | CHO-hM5 cells, Fluo-8 calcium fluorescence, ACh EC80 | inhibition, % at 3 µM | 0.59% of 360,000 active;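 active = inhibition above a per-plate cutoff, the mean of that plate's test compounds plus 3 SD, cut at about 27% in these data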;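 also: 0% = acetylcholine EC80 with DMSO and 100% = DMSO without agonist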
CHRM5 agonist: CHRM5 agonism in calcium assay; P08912; CHO-K1 hM5 cells, Fluo-8 calcium fluorescence; 0% DMSO wells, 100% maximal acetylcholine response; activation, % at 3 µM; 0.19% of 360,000 active;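 active = activation above the run's mean over test compounds plus 3 SD, cut at about 23% in these data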;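 also: signal is peak over basal fluorescence ratio across the kinetic read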
M4 antag: blocks acetylcholine activation of human M4 receptor; inhibition, % at 3 µM; CHO-hM4 cells, ACh EC80, Fluo-8 calcium fluorescence; 0.73% of 360,000 active;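 active = inhibition above its plate's cutoff, the mean inhibition of sample wells plus 3 SD, cut at about 27% in these data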;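 also: 0% = acetylcholine EC80 with DMSO and 100% = DMSO without agonist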
Active calls of the source: *. In the library only some 1.9% were active in any assay of this set; here they are far more common.

SMILES | M4 ag | CHRM5 PAM | M4 PAM | CHRM5 antagonist | CHRM5 agonist | M4 antag
Cc1c([N+](=O)[O-])c2ccc(O)cc2n1-c1ccccc1 | 1 | -5 | -6 | 6 | -4 | 3
Cc1c(-c2cccc(Cl)c2)nc2ccccc2c1C(=O)OC/C(O)=C(\C#N)c1nc2ccccc2[nH]1 | 3 | 2 | 5 | 2 | -3 | -1
CC1(C)N=C(N)N=C(N)N1c1ccc(Oc2ccc(Cl)cc2)c(Cl)c1 | 0 | -21 | -11 | 33* | -11 | 5
Cc1ccc(CC2C(=O)N(CC(=O)O)C(=O)C2C)cc1 (stereo not drawn) | 1 | -1 | 15 | 3 | 1 | 29*
CCOC(=O)N1CCN(C(=O)CCCCn2c(=S)[nH]c3ccsc3c2=O)CC1 | 0 | 12 | 19* | -5 | 3 | -20
Cc1cnn(C(=O)Cn2nc(C(F)F)c(Br)c2C)c1 | 1 | 0 | 4 | 3 | 2 | 4
CC(C)(CCl)C(=O)Nc1ccnc(-c2ccncc2)n1 | 0 | -7 | -5 | 7 | -1 | 0
CCc1cc(-c2n[nH]c(=S)n2-c2ccccc2C)cs1 | -3 | 7 | 31* | -1 | -5 | -16
CC(=O)c1ccc(NC(=O)C2CCCN(S(=O)(=O)c3cccc4nonc34)C2)cc1 (stereo not drawn) | 8 | -4 | -6 | 15 | -3 | -2
CC1CCCCN1C(=O)CSc1nc(N)cc(=O)[nH]1 (stereo not drawn) | 1 | 4 | 3 | -5 | -2 | 10
CCC1CCCN1Cn1cnc2c([nH]c3ccc(C)cc32)c1=O (stereo not drawn) | 1 | 0 | -1 | 1 | -3 | 3
CCN(CC)C(=O)c1cccc(NC(=O)c2cc(C3CC3)nc3c2cnn3C(C)C)c1 | 8 | -14 | -3 | 1 | -2 | 11
Cc1ccc(CN2CCNC2=O)cc1 | 1 | 8 | 34* | 0 | -4 | -9
CC(Sc1nc2ccccc2c(=O)n1CC1CCCO1)C(=O)N(C)c1ccccc1 (stereo not drawn) | 10 | -10 | -11 | 7 | -7 | 12
O=C(C1=C(O)C(=O)N(CCOCCO)C1c1cccc([N+](=O)[O-])c1)c1cccs1 (stereo not drawn) | 1 | 22* | 3 | -12 | 5 | -20
Cc1ccccc1NCC(=O)N/N=C/c1c[nH]c2ccccc12 | 6 | -5 | -5 | 2 | -2 | -2
Cc1cccc(OCC(=O)Nc2ccc(N3CCN(C(=O)c4ccco4)CC3)cc2)c1 | 28 | -26 | -10 | 27* | 10 | 12
COc1cccc(CNC(=O)COC(=O)c2ccc(C(=O)c3ccccc3)cc2)c1 | 5 | -3 | 8 | 2 | -1 | -4
CCOc1cc2c3c(c1)C1(OCCO1)C(=O)N3C(C)(C)CC2C (stereo not drawn) | -2 | 0 | 2 | -4 | -7 | 0
C[C@H](CO)N1C[C@H](C)[C@@H](CN(C)Cc2ccncc2)Oc2c(NC(=O)c3ccncc3)cccc2C1=O | 0 | -8 | 3 | 17 | 5 | 3
O=C(Cc1ccc(Cl)cc1Cl)Nc1ccncc1 | 13 | -6 | -1 | 10 | 2 | 5
COc1ccc(CN2CCCC(C(=O)c3ccc4c(c3)OCO4)C2)c(F)c1 (stereo not drawn) | 4 | -14 | -14 | -2 | -10 | 61*
Cc1ccc(NC(=S)NCCSc2ccc(Cl)cc2)cc1 | 8 | -33 | -28 | 17 | -15 | 36*
CCOc1ccc(N(CC(=O)Nc2cccc(N(C)S(C)(=O)=O)c2)S(=O)(=O)c2ccccc2)cc1 | 8 | -1 | -5 | 0 | 0 | -5
O=c1c(Cl)c(N2CCNCC2)cnn1C12CC3CC(CC(C3)C1)C2 | 0 | -6 | -21 | 11 | -11 | 31*
Cc1ccc2c(C(=O)CN3CCOCC3)c(C)[nH]c2c1 | 0 | 25* | 10 | -12 | 2 | -10
